The results in this text go back to ChEMBL document CHEMBL1134794, “Discovery of inhibitors of cell adhesion molecule expression in human endothelial cells. 1. Selective inhibition of ICAM-1 and E-selectin expression” (J Med Chem, 2001).

SMILES strings stand for the structures. ≈ marks a conversion by molar mass, not a printed value.

Data set [1] in a line: In vitro cellular toxicity against human umbilical vein endothelial cells (HUVEC) in MTS assay. It counts as cell-based.
A short description of data set [2]: Mean plasma concentration measured in rat. It is filed as ADME, organism-based. Summed up: (§1)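 Rats given a single oral dose of 5 mg/kg, no intravenous arm. Plasma drug concentrations followed over time and analysed by HPLC. Values are means (±SEM, n=3).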
Data set [3] in a line: Area under curve against time (0-8 hr) in rat. It counts as ADME, organism-based. Details: time < 8 hr. The settings on record: in vivo. Summed up: as §1
Data set [4] is described as follows: Maximum time taken to reach mean plasma concentration, measured in rat. It counts as ADME, organism-based. Summed up:
as §1

Data set [5] in a line: Aqueous solubility was determined at pH 7.4. It counts as physicochemical. The settings on record: buffer. Summed up: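 Solubility determined in 0.05 M NaH₂PO₄ buffer at pH 7.4.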
A short description of data set [6]: Half-life was measured in rat. It counts as ADME, organism-based. Particulars: in vivo. The procedure, abridged: as §1

In the case of `Cc1ccc(Sc2ccnc3sc(C(N)=O)cc23)cc1`, 44 µM corresponded to half-maximal inhibition in data set [1] (IC50). This lies in the double-digit micromolar range.
Consider `Cc1ccc(Sc2cncc3sc(C(=O)O)cc23)cc1`, for which, in data set [2], the highest level (Cmax) was 751 ng/mL. In data set [3], the AUC at 8 h is 2950 ng·h/mL. Besides, the Tmax in data set [4] is 19.8 min.
For `CCc1cc2c(Cl)ncnc2s1`, the IC50 in data set [1] is over 100 µM.
Compound `NC(=O)c1cc2c(Sc3ccc(C(F)(F)F)cc3)cncc2s1` registered an IC50 in data set [1] of 95 µM.
Take `CCc1cc2c(Sc3nnc(N)s3)ncnc2s1`: the IC50 in data set [1] worked out at 95 µM. In other words, the double-digit micromolar range.
Consider `Cc1ccc(Sc2cncc3sc(C(=N)S)cc23)cc1`, for which the IC50 in data set [1] worked out at 51 µM.
With `Cc1ccc(Sc2cncc3sc(C(N)=O)cc23)cc1`, the midpoint of inhibition in data set [1], the IC50, lay at 152 µM. In data set [2], this compound showed a Cmax of 78 ng/mL. In addition, the AUC at 8 h in data set [3] came out at 131 ng·h/mL. Besides, in data set [5], the solubility stood at 400 µg/mL (≈ 1330 µM). In data set [6], this compound had a half-life of 60 min. Moreover, in data set [4], the Tmax amounted to 15 min.
With `CCc1cc2c(O)ncnc2s1`, the IC50 in data set [1] is over 100 µM.
Still for that read-out and setting: then `Cc1ccc(Sc2cncc3sc(C(N)=O)cc23)c(C)c1`, with over 10 µM; and `Cc1ccc(Sc2cncc3sc(C(=O)NCCCN4CCOCC4)cc23)cc1`, with 68 µM.
As to `Cc1ccc(Sc2cncc3sccc23)cc1`, the half-maximal inhibitory concentration (IC50) in data set [1] turned out to be 5.8 µM. This IC50 lies about 12-fold lower than the previous one.
Turning to `Cc1ccc([S+]([O-])c2cncc3sc(C(N)=O)cc23)cc1` (centres undefined), the Cmax in data set [2] came to 476 ng/mL. Further, the AUC at 8 h in data set [3] came out at 1240 ng·h/mL. Moreover, the Tmax in data set [4] came out at 25.2 min.
Take `CCc1cc2c(NCc3ccccc3)ncnc2s1`: the IC50 in data set [1] came out at 72 µM. This lies in the double-digit micromolar range.
`CCc1cc2c(SCc3ccccc3)ncnc2s1` gave an IC50 in data set [1] of over 100 µM.
Consider `Cc1ccc(Sc2cncc3sc(C(=O)NN)cc23)cc1`, for which, in data set [1], the IC50 was 82 µM.
Still for that read-out and setting: for `Cc1cccc(Sc2cncc3sc(C(N)=O)cc23)c1` the value was 96 µM; for `CCc1cc2c(Sc3nnc(C)s3)ncnc2s1`, 51 µM.
The same measure, in the same setting: then `Cc1ccc(Sc2cncc3sc(C(N)=O)cc23)cc1C`, with over 100 µM; and `Cc1ccc(Sc2cncc3sc(/C=N/OCC(=O)O)cc23)cc1`, with 84 µM.
With `NC(=O)c1cc2c(Sc3ccccn3)cncc2s1`, the IC50 in data set [1] is over 100 µM.
